Test results: PubChem BioAssay
Calls of active or inactive are those of the source.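 The calls were made as follows, unless noted: active = viability at or under a set limit in both replicates, limit being median viability minus 3 SD (cut at about 48% in these data, passing the limit was not always enough); inconclusive = at or under the limit in just one replicate; inactive = at or above the limit in both replicates.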

Key:
[1] = Her2 expression decrease, cell viability multiplex – SKBR3 breast tumor cells, AlphaScreen, ATP viability, primary screen (AID 461;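 active = Her2 level under about 52% in both replicate screens, with viability over 70% of control, limit read from the data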;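 as to Her2 level: lower value means less Her2 protein in the cells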;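 as to viability: percent of carrier control wells set as 100% viability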); conditions: SKBR3 Her2 protein level, 18-24 h, measured here: SKBR3 viability, ATP luminescence, at 10 µM
[2] = target: Receptor tyrosine-protein kinase erbB-2 (Homo sapiens) (UniProt P04626); assay: as above; conditions: 18-24 h, at 10 µM, stronger effect = lower value
Receptor tyrosine-protein kinase erbB-2 (Homo sapiens), sequence (P04626 whole entry, looked up): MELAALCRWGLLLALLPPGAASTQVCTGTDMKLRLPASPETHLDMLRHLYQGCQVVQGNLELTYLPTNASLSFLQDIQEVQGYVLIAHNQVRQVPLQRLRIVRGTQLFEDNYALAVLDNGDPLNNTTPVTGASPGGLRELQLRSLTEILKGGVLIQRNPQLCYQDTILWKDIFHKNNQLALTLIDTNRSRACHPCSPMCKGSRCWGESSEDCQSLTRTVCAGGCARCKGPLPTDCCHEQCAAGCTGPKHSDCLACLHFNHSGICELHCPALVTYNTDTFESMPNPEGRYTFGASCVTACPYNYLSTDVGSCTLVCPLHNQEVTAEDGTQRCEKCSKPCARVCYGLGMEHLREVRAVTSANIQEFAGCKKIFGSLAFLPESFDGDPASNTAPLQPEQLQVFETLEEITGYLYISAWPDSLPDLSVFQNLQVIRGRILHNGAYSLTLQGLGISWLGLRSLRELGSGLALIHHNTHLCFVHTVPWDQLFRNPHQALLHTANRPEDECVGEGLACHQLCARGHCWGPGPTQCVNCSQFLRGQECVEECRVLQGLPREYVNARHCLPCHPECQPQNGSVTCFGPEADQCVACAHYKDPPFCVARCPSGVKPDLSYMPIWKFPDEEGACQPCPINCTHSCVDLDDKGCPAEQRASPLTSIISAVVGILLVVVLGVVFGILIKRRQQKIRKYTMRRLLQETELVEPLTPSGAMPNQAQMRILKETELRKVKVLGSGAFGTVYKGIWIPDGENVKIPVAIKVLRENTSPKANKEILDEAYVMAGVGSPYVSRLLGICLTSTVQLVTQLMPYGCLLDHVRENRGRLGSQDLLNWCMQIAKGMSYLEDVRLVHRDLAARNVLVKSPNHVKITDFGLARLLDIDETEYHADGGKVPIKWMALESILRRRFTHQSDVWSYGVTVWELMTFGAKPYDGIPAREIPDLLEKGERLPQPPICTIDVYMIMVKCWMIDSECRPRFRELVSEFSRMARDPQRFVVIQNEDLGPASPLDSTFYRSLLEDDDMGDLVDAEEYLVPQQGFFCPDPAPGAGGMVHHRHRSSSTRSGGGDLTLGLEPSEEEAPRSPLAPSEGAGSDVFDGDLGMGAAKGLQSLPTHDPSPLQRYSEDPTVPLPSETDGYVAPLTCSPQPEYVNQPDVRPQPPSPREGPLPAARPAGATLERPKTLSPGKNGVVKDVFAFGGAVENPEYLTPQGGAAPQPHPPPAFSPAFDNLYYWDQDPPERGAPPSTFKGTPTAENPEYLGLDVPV

[3] = reduced viability of SK-BR-3 breast cancer cells – cell-based, 24 h, human, pilot screen (AID 572;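 active = viability at or below 10% of carrier control in both of two separate runs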;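 also: compound exposure lasted between 18 and 24 h rather than exactly 24 h; 100% = carrier-treated control wells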); conditions: SK-BR-3 viability, CellTiter-Glo luminescence, at 10 µM, stronger effect = lower value
[4] = HUVEC growth inhibition – cell-based, human, primary screen (AID 575;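 active = viability at or below 30% in both replicate assays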;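 also: 100% = median of untreated cell wells with 0.1% DMSO on each plate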); conditions: HUVEC proliferation, CellTiter-Glo luminescence, 72 h; at 10 µM; stronger effect = lower value
Method in brief: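 System – primary HUVEC, no more than 12 passages · Medium – Low-serum (2% FBS) EBM, supplemented · Times – 72 h exposure, 37 °C, 5% CO2, 30 min RT equilibration · Measured by – luminescent ATP assay · Read-out – % viability relative to median vehicle-well signal on each plate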

[5] = H69AR cell proliferation blockers – human, duplicate replicates, primary screen (AID 580); conditions: H69AR lung tumor cells viability, ATP luminescence, 72 h; at 10 µM; stronger effect = lower value;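 also: 100% = mean luminescence of untreated wells and 0% = no signal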
[6] = MRP1 drug-resistance reversers in H69AR cells – cell-based, doxorubicin co-treatment, pilot screen (AID 601;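 active = viability loss from added drug above about 55%, and viability with drug at most 40%, in both replicates, limit read from the data, passing the limit was not always enough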); conditions: CellTiter-Glo, 72 h, at 10 µM; for differential viability (reversal): stronger effect = higher value
[7] = yeast transport mutant growth inhibition pilot in 384-well plates, post-Golgi transport modulator project (AID 636; in the data active = inhibition above about 31%); conditions: absorbance 615 nm, about 18 h, stronger effect = higher value
[8] = growth suppression of yeast trafficking mutant, preliminary HTS, modulators of trafficking downstream of Golgi apparatus project, 1536-format plate, OD 615 nm (AID 637; in the data active = inhibition above about 30%); conditions: yeast transport mutant growth, absorbance 615 nm, 18 h; stronger effect = higher value
[9] = H69AR cells + 2 uM doxorubicin, measured here: viability with 2 uM doxorubicin, stronger effect = lower value
[10] = H69AR cells, compound alone cytotoxicity

Question: With `CCn1c(SCC(=O)Nc2ccc(C(C)=O)cc2)nc2ccccc21` as the compound, how does the viability [1] read?
Answer: 90%

Question: What about the Her2 level [2] of the same compound?
Answer: 77% (inactive)

Question: And the viability [3]?
Answer: 90% (inactive)

Question: What about the viability [4] of the same compound?
Answer: 57% (inactive)

Question: And the viability [5]?
Answer: 83.1% (inactive)

Question: And the differential viability (reversal) ([6]; H69AR cells + 2 uM doxorubicin)?
Answer: -3.56% (inactive)

Question: And the viability [6, 9]?
Answer: 86.7%

Question: What about the viability [6, 10] of the same compound?
Answer: 83.1%

Question: What about the inhibition [7] of the same compound?
Answer: -1.45% (inactive)

Question: And the inhibition [8]?
Answer: -3.45% (inactive)

Question: Which viability [1] does the source give for `O=C(Nc1ccc(Cl)cc1)C1CC=CCC1C(=O)OCC(F)(F)C(F)F` (stereo not given) here?
Answer: 93%

Question: What about the Her2 level [2] of the same compound?
Answer: 92.5% (inactive)

Question: And the viability [3]?
Answer: 93% (inactive)

Question: And the viability [4]?
Answer: 103% (inactive)

Question: And the viability [5]?
Answer: 94.6% (inactive)

Question: What about the differential viability (reversal) ([6]; H69AR cells + 2 uM doxorubicin) of the same compound?
Answer: 7.29% (inactive)

Question: And the viability [6, 9]?
Answer: 87.3%

Question: And the viability [6, 10]?
Answer: 94.6%

Question: And the inhibition [7]?
Answer: -6.89% (inactive)

Question: And the inhibition [8]?
Answer: -3% (inactive)

Question: Which results are given for `CN(C)C(CN1C(=O)C2CC=CCC2C1=O)c1cn(C)c2ccccc12` (stereo not given)?
Answer: viability [1]: 104%; Her2 level [2]: 85.5% (inactive); viability [3]: 104% (inactive); viability [4]: 89.9% (inactive); viability [5]: 95.4% (inactive); differential viability (reversal) ([6]; H69AR cells + 2 uM doxorubicin): 6.72% (inactive); viability [6, 9]: 88.7%; viability [6, 10]: 95.4%; inhibition [7]: -6.71% (inactive); inhibition [8]: -1.59% (inactive)

Question: Which viability [1] does the source give for `COc1ccc(CCNC(=O)CC2COc3ccccc3O2)cc1OC` (stereo not given) here?
Answer: 102%

Question: What about the Her2 level [2] of the same compound?
Answer: 93% (inactive)

Question: And the viability [3]?
Answer: 102% (inactive)

Question: What about the viability [4] of the same compound?
Answer: 100% (inactive)

Question: What about the viability [5] of the same compound?
Answer: 85.4% (inactive)

Question: What about the differential viability (reversal) ([6]; H69AR cells + 2 uM doxorubicin) of the same compound?
Answer: 4.62% (inactive)

Question: And the viability [6, 9]?
Answer: 80.8%

Question: And the viability [6, 10]?
Answer: 85.4%

Question: What about the inhibition [7] of the same compound?
Answer: -4.67% (inactive)

Question: What about the inhibition [8] of the same compound?
Answer: 8.36% (inactive)

Question: Which viability [1] does the source give for `N#CC1=C(N)Oc2n[nH]c(-c3ccncc3)c2C1c1ccsc1` (stereo not given) here?
Answer: 88%

Question: And the Her2 level [2]?
Answer: 95% (inactive)

Question: And the viability [3]?
Answer: 88% (inactive)

Question: What about the viability [4] of the same compound?
Answer: 113% (inactive)

Question: What about the viability [5] of the same compound?
Answer: 87.7% (inactive)

Question: What about the differential viability (reversal) ([6]; H69AR cells + 2 uM doxorubicin) of the same compound?
Answer: -6.48% (inactive)

Question: And the viability [6, 9]?
Answer: 94.2%

Question: And the viability [6, 10]?
Answer: 87.7%

Question: What about the inhibition [7] of the same compound?
Answer: 0.53% (inactive)

Question: And the inhibition [8]?
Answer: -4% (inactive)

Question: Which viability [1] does the source give for `Cc1nnc(NC(=O)c2ccccc2F)s1` here?
Answer: 100%

Question: And the Her2 level [2]?
Answer: 101% (inactive)

Question: What about the viability [3] of the same compound?
Answer: 100% (inactive)

Question: What about the viability [4] of the same compound?
Answer: 107% (inactive)

Question: And the viability [5]?
Answer: 104% (inactive)

Question: What about the differential viability (reversal) ([6]; H69AR cells + 2 uM doxorubicin) of the same compound?
Answer: 13.8% (inactive)

Question: What about the viability [6, 9] of the same compound?
Answer: 90.2%

Question: What about the viability [6, 10] of the same compound?
Answer: 104%

Question: And the inhibition [7]?
Answer: -3.24% (inactive)

Question: And the inhibition [8]?
Answer: 4.76% (inactive)

Question: What does the source list for `COc1cccc2cc(C(=O)N3CCN(C45CC6CC(CC(C6)C4)C5)CC3)c(=O)oc12`?
Answer: viability [1]: 93.5%; Her2 level [2]: 92% (inactive); viability [3]: 93.5% (inactive); viability [4]: 81.8% (inactive); viability [5]: 107% (inactive); differential viability (reversal) ([6]; H69AR cells + 2 uM doxorubicin): 12.5% (inactive); viability [6, 9]: 94.7%; viability [6, 10]: 107%; inhibition [7]: -3.16% (inactive); inhibition [8]: -9.52% (inactive)

Question: Which results are given for `Cn1c2ccccc2c2c(C(=O)NCCCN3CCCC3=O)cn(C3CCCCC3)c(=O)c21`?
Answer: viability [1]: 86%; Her2 level [2]: 88.5% (inactive); viability [3]: 86% (inactive); viability [4]: 95.9% (inactive); viability [5]: 83.7% (inactive); differential viability (reversal) ([6]; H69AR cells + 2 uM doxorubicin): 3.06% (inactive); viability [6, 9]: 80.7%; viability [6, 10]: 83.7%; inhibition [7]: -4.53% (inactive); inhibition [8]: -0.49% (inactive)

Question: Which results are given for `COc1ccc(Cc2nc(-c3ccc(NC(=O)c4cccnc4)cc3)no2)cc1`?
Answer: viability [1]: 109%; Her2 level [2]: 84.5% (inactive); viability [3]: 109% (inactive); viability [4]: 123% (inactive); viability [5]: 17.7% (active); differential viability (reversal) ([6]; H69AR cells + 2 uM doxorubicin): -0.01% (inactive); viability [6, 9]: 17.7%; viability [6, 10]: 17.7%; inhibition [7]: -7.7% (inactive); inhibition [8]: 7.94% (inactive)

Question: With `CCOC(=O)c1cccc(NC(=O)CS(=O)(=O)Cc2nc(-c3cccc(OC)c3)oc2C)c1` as the compound, how does the viability [1] read?
Answer: 99.5%

Question: And the Her2 level [2]?
Answer: 79% (inactive)

Question: And the viability [3]?
Answer: 99.5% (inactive)

Question: And the viability [4]?
Answer: 95.2% (inactive)

Question: And the viability [5]?
Answer: 85.3% (inactive)

Question: And the differential viability (reversal) ([6]; H69AR cells + 2 uM doxorubicin)?
Answer: -7.47% (inactive)

Question: And the viability [6, 9]?
Answer: 92.8%

Question: And the viability [6, 10]?
Answer: 85.3%

Question: And the inhibition [7]?
Answer: -7.87% (inactive)

Question: And the inhibition [8]?
Answer: -6.61% (inactive)

Question: With `CN(c1ccccc1)C(c1ccc(F)cc1)c1nnnn1CC1CCCO1` (stereo not given) as the compound, how does the viability [1] read?
Answer: 104%

Question: What about the Her2 level [2] of the same compound?
Answer: 98% (inactive)

Question: And the viability [3]?
Answer: 104% (inactive)

Question: What about the viability [4] of the same compound?
Answer: 97% (inactive)

Question: What about the viability [5] of the same compound?
Answer: 94.1% (inactive)

Question: And the differential viability (reversal) ([6]; H69AR cells + 2 uM doxorubicin)?
Answer: 6.48% (inactive)

Question: And the viability [6, 9]?
Answer: 87.6%

Question: And the viability [6, 10]?
Answer: 94.1%

Question: And the inhibition [7]?
Answer: -4.32% (inactive)

Question: What about the inhibition [8] of the same compound?
Answer: 0.83% (inactive)

Question: What does the source list for `CCC(=O)Nc1cc(C(=O)NCC2CCCN2CC)c(OC)cc1N(C)C` (stereo not given)?
Answer: viability [1]: 101%; Her2 level [2]: 111% (inactive); viability [3]: 101% (inactive); viability [4]: 91.8% (inactive); viability [5]: 114% (inactive); differential viability (reversal) ([6]; H69AR cells + 2 uM doxorubicin): 19.7% (inactive); viability [6, 9]: 93.9%; viability [6, 10]: 114%; inhibition [7]: -1.47% (inactive); inhibition [8]: -3.23% (inactive)

Question: With `CCC(C)OC(=O)n1ccc(C(=O)Nc2nccs2)n1` (stereo not given) as the compound, how does the viability [1] read?
Answer: 106%

Question: What about the Her2 level [2] of the same compound?
Answer: 84% (inactive)

Question: What about the viability [3] of the same compound?
Answer: 106% (inactive)

Question: And the viability [4]?
Answer: 91.4% (inactive)

Question: What about the viability [5] of the same compound?
Answer: 91.4% (inactive)

Question: What about the differential viability (reversal) ([6]; H69AR cells + 2 uM doxorubicin) of the same compound?
Answer: -4.24% (inactive)

Question: And the viability [6, 9]?
Answer: 95.6%

Question: And the viability [6, 10]?
Answer: 91.4%

Question: And the inhibition [7]?
Answer: 0.53% (inactive)

Question: And the inhibition [8]?
Answer: -4.19% (inactive)

Question: Which viability [1] does the source give for `COc1ccc(OC)c(C2C(C(=O)Nc3cccnc3)=C(C)NC3=C2C(=O)CCC3)c1` (stereo not given) here?
Answer: 101%

Question: And the Her2 level [2]?
Answer: 81% (inactive)

Question: And the viability [3]?
Answer: 101% (inactive)

Question: What about the viability [4] of the same compound?
Answer: 88.3% (inactive)

Question: And the viability [5]?
Answer: 98.4% (inactive)

Question: And the differential viability (reversal) ([6]; H69AR cells + 2 uM doxorubicin)?
Answer: 15.1% (inactive)

Question: And the viability [6, 9]?
Answer: 83.3%

Question: And the viability [6, 10]?
Answer: 98.4%

Question: And the inhibition [7]?
Answer: -6.22% (inactive)

Question: And the inhibition [8]?
Answer: 1.8% (inactive)

Question: With `CCN(CC)C(=O)CSc1nc2ccc(NC(=O)CSc3nccn3C)cc2s1` as the compound, how does the viability [1] read?
Answer: 88.5%

Question: What about the Her2 level [2] of the same compound?
Answer: 93.5% (inactive)

Question: And the viability [3]?
Answer: 88.5% (inactive)

Question: And the viability [4]?
Answer: 68.2% (inactive)

Question: What about the viability [5] of the same compound?
Answer: 91% (inactive)

Question: And the differential viability (reversal) ([6]; H69AR cells + 2 uM doxorubicin)?
Answer: 6.22% (inactive)

Question: And the viability [6, 9]?
Answer: 84.8%

Question: And the viability [6, 10]?
Answer: 91%

Question: And the inhibition [7]?
Answer: -4.47% (inactive)

Question: What about the inhibition [8] of the same compound?
Answer: -1.45% (inactive)
